Hits are enriched below; roughly 2.3% of the tested compounds scored in any of these assays.
SUMO1 PPI mod – modulators of SUMO1 protein-protein interactions, primary screen, biochemical, uHTS | Small ubiquitin-related modifier 1 (Homo sapiens), P63165 | SUMO1 binding to a labelled peptide, TR-FRET, 1 h | inhibition, % at 20 µM | hit rate 0.33% among 360,000 | AID 602429, 2012; in the data active means inhibition above about 37%
Target sequence (P63165 whole entry, looked up): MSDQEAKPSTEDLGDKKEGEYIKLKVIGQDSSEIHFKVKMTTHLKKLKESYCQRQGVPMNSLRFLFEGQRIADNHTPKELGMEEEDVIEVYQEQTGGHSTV
NadD inh – inhibitors of S. aureus NadD, primary screen, biochemical, colorimetric, uHTS; inhibition, % at 20 µM; AID 602399, 2012; Nicotinate-nucleotide adenylyltransferase NadD (Staphylococcus aureus N315); hit rate 0.78% among 360,000; purified NadD enzyme, colorimetric absorbance read-out; in the data active means inhibition above about 26%
DNMT1 block – human DNMT1 methyltransferase inhibitors, primary screen, biochemical, molecular beacon, fluorescence, HinP1I cleavage, uHTS | DNA (cytosine-5)-methyltransferase 1 (Homo sapiens), P26358 | inhibition (reported as % activation of signal), % at 10 µM | hit rate 0.83% among 360,000 | AID 588458, 2011; in the data active means inhibition above about 50%
STEP inh – STEP phosphatase inhibitors, primary screen, biochemical, fluorescence intensity, uHTS | Tyrosine-protein phosphatase non-receptor type 5 (Homo sapiens), P54829 | recombinant STEP, OMFP fluorogenic substrate | inhibition, % at 20 µM | hit rate 0.25% among 360,000 | AID 588621, 2011;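 active means inhibition at 20 µM, scaled per plate between control wells, above about 37%, limit read from the data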;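 further: 0% = DMSO with enzyme and substrate and 100% = substrate only without enzyme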
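Also added – OMFP at 25 µM · Test system – STEP tyrosine phosphatase · Technique – FITC-channel fluorescence of OMFP product · Schedule – 20 min at room temperature, dark · Evaluation – control-normalized % inhibition with plate pattern correction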
Scp-1 inhibitor – Scp-1 phosphatase inhibitors, primary screen, biochemical, colorimetric, uHTS; Carboxy-terminal domain RNA polymerase II polypeptide A small phosphatase 1 (Homo …; Recombinant Scp1, phosphopeptide, malachite green phosphate absorbance; inhibition, % at 20 µM; hit rate 0.88% among 340,000;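 active means inhibition above about 50% at 20 µM, limit read from the data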;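 further: plate controls were DMSO wells with enzyme for no effect and wells lacking enzyme for full effect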
Target sequence (Q9GZU7 76-261 limits assumed): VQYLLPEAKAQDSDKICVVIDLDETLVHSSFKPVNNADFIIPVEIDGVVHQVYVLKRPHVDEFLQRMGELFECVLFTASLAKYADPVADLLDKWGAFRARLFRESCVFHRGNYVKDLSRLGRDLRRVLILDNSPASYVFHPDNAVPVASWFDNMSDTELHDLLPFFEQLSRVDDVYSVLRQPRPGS
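Incubation: 45 min enzyme reaction at room temperature / System: truncated SCP-1 phosphatase (76-261aa) / Reagent: Phospho 17-mer peptide substrate / Buffer or medium: Acidic Tris acetate buffer with magnesium and detergent / Signal: absorbance at 630 nm / Doses: one concentration, 20 µM, with 1.0% DMSO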
LMPTP inh – LMPTP phosphatase inhibitors, primary screen, biochemical, fluorescence intensity, uHTS | AID 651560, 2012 | hit rate 0.22% among 360,000 | inhibition, % at 20 µM | Low molecular weight phosphotyrosine protein phosphatase (Homo sapiens), P24666 | recombinant LMPTP-A, OMFP fluorogenic substrate;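 active means compounds that cut the enzyme signal by at least half of the control window in the single-dose screen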;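 further: plate controls were DMSO wells with enzyme plus substrate for no effect and substrate without enzyme for full effect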
Target sequence (P24666 whole entry, looked up): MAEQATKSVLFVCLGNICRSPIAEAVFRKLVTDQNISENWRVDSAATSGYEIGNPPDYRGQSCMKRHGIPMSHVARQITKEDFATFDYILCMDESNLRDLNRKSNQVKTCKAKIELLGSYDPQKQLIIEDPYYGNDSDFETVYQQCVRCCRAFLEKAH
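Buffer or medium: Bis-Tris pH 6.0, DTT, detergent; Assay system: LMPTP-A enzyme; Quantity: 0.625 nM enzyme; Detection: endpoint fluorescence intensity; Times: 50 min dark incubation at room temperature; Controls: substrate-only low control, DMSO enzyme-plus-substrate high control; Doses: single 20 µM dose; Read-out: percent inhibition versus substrate-only and uninhibited controls; Reagent: 400 µM OMFP.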
Scp1 confirm – Scp-1 phosphatase inhibitors, retest, confirmation, biochemical, colorimetric, single concentration | shares compounds with Scp-1 inhibitor | recombinant SCP-1 catalytic domain, phosphate release, malachite green absorbance | inhibition, % at 20 µM | hit rate 61% among 2,500;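 further: plate controls were DMSO with enzyme for no effect and buffer wells lacking enzyme for full effect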
Scp-1 MG ctr – colorimetric readout interference by compounds, confirmation, artefact control for Scp-1 inhibitor project, biochemical, single concentration | shares compounds with Scp-1 inhibitor | Colorimetric interference counterscreen, malachite green absorbance 630 nm | apparent inhibition (interference), % at 20 µM | 2,500 tested, under 10 active | AID 540313, 2011;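 further: compounds added after enzyme reaction finished so only phosphate colour detection is probed; plate controls were DMSO wells with completed Scp-1 reaction for no effect and substrate wells lacking enzyme for full effect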
Scp1 DSF – Scp-1 binding by thermal shift, confirmation, orthogonal assay for Scp-1 inhibitor project, biophysical, differential scanning fluorimetry; shares compounds with Scp-1 inhibitor; Recombinant SCP1, Sypro Orange thermal shift Tm; thermal shift relative to vanadate control, % at 40 µM; hit rate 25% among 1,500;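 active means substances whose mean melting-temperature shift, as a percentage of the reference inhibitor's shift, reaches about 5.3%, limit read from the data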;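 further: 0% = Tm of DMSO wells and 100% = Tm with sodium orthovanadate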
DNMT1 interf DR – spectral interference with molecular beacon fluorescence, dose response, artefact control for DNMT1 inhibitor project, biochemical, fluorescent molecular beacon. shares compounds with DNMT1 block. spectral interference counter-screen. IC50, µM. 200 tested, under 10 active. AID 602382, 2012; call rule not given here
DNMT1 confirm – DNMT1 methyltransferase inhibitor retest, confirmation, biochemical, molecular beacon, fluorescence, single concentration. AID 602385, 2012. DNMT1 molecular beacon HinP1I cleavage. shares compounds with DNMT1 block. hit rate 8% among 2,300. inhibition, % at 10 µM;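 active means average inhibition of at least 30% in the single-concentration confirmation test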
DNMT1 interf – counter-screen for DNMT1 inhibitors: spectral interference; shares compounds with DNMT1 block; DNMT1 molecular beacon spectral interference counterscreen, fluorescence 485/520; activation (fluorescence interference), % at 10 µM; hit rate 1% among 2,300; AID 602387;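 active means activation of at least 30% at 10 µM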;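 further: DNMT1 catalytic domain with a HinP1I cleavage step and a FAM/dabcyl DNA beacon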
STEP conf – STEP phosphatase inhibitor hit confirmation, biochemical, fluorescence intensity, single concentration; shares compounds with STEP inh; hit rate 32% among 520; inhibition, % at 20 µM; recombinant STEP, OMFP fluorogenic substrate; call rule not given here;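 further: 0% = enzyme with substrate plus DMSO and 100% = substrate without enzyme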
NadD conf – inhibitors of S. aureus NadD, confirmation, biochemical, colorimetric, single concentration; shares compounds with NadD inh; purified S. aureus NadD, colorimetric enzyme assay; inhibition, % at 20 µM; hit rate 13% among 2,000; AID 624309, 2012; in the data active means inhibition mostly above about 42%, no sharp cut-off; inactive means mostly below about 42%
* = called active by the depositor; · = no result shown.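 How the source made its calls, unless noted: active means inhibition of at least 30% at 20 µM; inactive means the rest.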

SMILES	SUMO1 PPI mod	NadD inh	DNMT1 block	STEP inh	Scp-1 inhibitor	LMPTP inh	Scp1 confirm	Scp-1 MG ctr	Scp1 DSF	DNMT1 confirm	DNMT1 interf	STEP conf	NadD conf	others
CCOC(=O)N1CCN(C(=O)CNC2CCCCCCC2)CC1	4	-3	0	-1	-6	-1	·	·	·	·	·	·	·
N=C1C(c2nc(-c3ccc(Cl)cc3)cs2)=C(O)CN1NC(=O)c1ccc(O)cc1	12	19	9	2	-9	14	·	·	·	·	·	·	·
Cc1cc(C)c(NC(=O)CN(C)S(=O)(=O)c2ccc3c(c2)n(C)c(=O)c(=O)n3C)c(C)c1	2	4	2	-1	-6	-1	-18	-14	·	·	·	·	·
CC1CC(C)CN(C(=O)c2cc3cc(Br)cc(Br)c3o2)C1 (configuration not stated)	0	12	6	-2	-9	4	·	·	·	·	·	·	·
O=C(Nc1ccccc1C(F)(F)F)NC1(C(=O)N2CCOCC2)CCCCC1	42*	31*	95*	28	75*	61*	55*	-22	12*	9	-4	·	46
CSc1ccc(NC(=O)CSc2nc3[nH]c(=O)cc(O)c3s2)cc1	12	54*	52*	10	71*	48	40*	-21	14*	2	-2	·	28
Cc1ccc2nc(/C(C#N)=C\c3ccc(Oc4ccc(C(F)(F)F)cc4[N+](=O)[O-])cc3)[nH]c2c1	-5	33*	81*	12	97*	13	87*	2	5.6*	1	-2	·	4
Cc1cccc(N2CCN(C(=O)CCCCCn3c(=S)[nH]c4ccc(N5CCOCC5)cc4c3=O)CC2)c1C	-30	46*	-4	8	82*	5	-13	-19	·	·	·	·	6
CCCCCCC1CCC(C(=O)N2CCOCC2)CC1 (configuration not stated)	1	-6	1	-2	-8	0	·	·	·	·	·	·	·
COc1cc(C(=O)Nc2ccc3c(c2)C(=O)c2ccccc2C3=O)cc(OC)c1OC	2	-2	66*	74*	88*	47	42*	-8	0	0	-1	19	·
O=C1Nc2ccccc2C1=Nc1ccc(S(=O)(=O)Nc2nccs2)cc1	88*	54*	4	38	80*	3	73*	-5	13*	·	·	·	74*
Cc1ccc(Cn2c(C(C)Nc3nc(-c4ccc(C)cc4)cs3)nc3cc(Cl)c(Cl)cc32)cc1 (configuration not stated)	110*	35*	78*	78*	61*	24	56*	2	4	11	5	26	25
Cc1ccc(NC(=O)c2cc(-c3ccco3)nc3ccccc23)cc1S(=O)(=O)N1CCOCC1	1	63*	68*	0	65*	13	36*	-4	7.1*	10	3	·	60*
Cc1ccc(CCN2CC(C(=O)NCCCN3CCOCC3)CC2=O)cc1 (configuration not stated)	-2	-7	2	-8	-2	-3	-9	-11	·	·	·	·	·
COc1ccccc1-n1c(SCC(=O)Nc2cccc(S(N)(=O)=O)c2)nc2ccccc2c1=O	-2	7	-2	-2	-10	0	·	·	·	·	·	·	·
C/C(=N\NC(=O)c1cccc(N/N=C(\C)c2ccco2)c1)c1ccco1	23	38*	4	2	61*	8	62*	-15	6.1*	·	·	·	45
O=C(O)c1cccc2c1C(=O)c1cc([N+](=O)[O-])cc([N+](=O)[O-])c1-2	0	2	11	-2	·	1	·	·	·	·	·	·	·
CC(=O)N1CCOc2ccc(S(=O)(=O)NCc3ccc(F)cc3)cc21	-2	0	26	73*	62*	22	50*	-16	-9	·	·	30*	·
COc1ccc(/C=N/N=C2/NC(=O)C(CC(=O)O)S2)cc1OCc1ccc(Cl)cc1Cl (configuration not stated)	17	36*	7	80*	66*	4	79*	-7	-10	·	·	35*	31
CC(C)n1nnnc1C1c2ccccc2C(=O)N1CCOc1ccccc1 (configuration not stated)	-2	-8	·	·	·	-2	·	·	·	·	·	·	·
NC(=O)COc1ccc(/C=N\NC(=O)c2ccc(-c3ccccc3)cc2)cc1	1	-5	41	85*	86*	38	56*	-10	-32	·	·	2	·
CCC1NC(=O)c2cccnc2-n2c1nc1cc(OC)c(OC)cc1c2=O (configuration not stated)	-1	-6	5	-2	·	0	·	·	·	·	·	·	·
Cc1ccc(C(=O)O/N=C(\N)c2cccc([N+](=O)[O-])c2)cc1	-17	-8	1	1	-7	0	·	·	·	·	·	·	·

Screening data (PubChem)
